# Most compounds without a hit are left out; they make up all but 2.4% or so of the library.
# NRP1-CendR mod: modulators of CendR peptide binding to human neuropilin-1; FAM-RPARPAR peptide binding to NRP-1, fluorescence polarization; inhibition, % at 25 µM; 360,000 tested, 0.85% active; AID 602438;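 active = inhibition or corrected inhibition above about 18%, plus a signal ratio from 0.5 to 1.5, limit read from the data, passing the limit was not always enough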
# Myeloid diff MLP: myeloid differentiation induction; ER-HoxA9 myeloid progenitors, lysozyme-GFP differentiation, flow cytometry; calls only at 10 µM; 360,000 tested, 1% active;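 active = normalized GFP-positive differentiation at or above the plate's own cutoff, the solvent-only control mean plus 3 SD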;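 also: cells exposed to compound for four days before flow analysis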
# MT1-MMP act inh: MT1-MMP (human) activation inhibition. P50281. GFP/RFP ratio change, % at 20 µM. HT1080 RFP-PRO-GFP cells, GFP/RFP ratio fluorescence, overnight; percent of plate control window, DMSO zero. 360,000 tested, 0.061% active;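 active = GFP/RFP ratio change of at least 30% with cell ATP level not reduced by more than half and red fluorescence within 50% of control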
#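 Assay system – RFP-PRO-GFP reporter HT1080 cells · Compound dosing – single dose of 20 µM compound, 1% DMSO final · Incubation – overnight compound exposure at 37 °C · Measure – GFP/RFP fluorescence ratio · Benchmarks – DMSO wells and RFP-L50D-GFP cells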
# DAGLB inh: diacylglycerol lipase beta (human) inhibition; Q8NCG7; HEK293T DAGLB membrane lysate, EnzChek fluorogenic substrate; inhibition, % at 5.17 µM; 340,000 tested, 0.059% active; AID 504411; in the data active = inhibition above about 34%;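 also: 0% = enzyme with vehicle and 100% = wells lacking enzyme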
# beta cell repl: MIN6 beta-cell proliferation induction. MIN6 cells proliferation, ATPlite luminescence, 48 h; cells starved in 0.2% serum; 100% = growth in 10% serum. proliferation, % at 10 µM. 330,000 tested, 0.29% active;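 active = compounds whose signal lies at least 3.5 SD above the mean of all wells on their plate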;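 also: 0% = DMSO-treated cells in low-serum medium and 100% = 10% serum control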
# SENP1 inh: inhibitors of human SENP1 SUMO protease catalytic domain. recombinant SENP1 catalytic domain, CyPet-SUMO1-YPet FRET cleavage. Q9P0U3. 360,000 tested, 0.21% active. inhibition, % at 10 µM. AID 624204;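 active = inhibition at least 30% at 10 µM, raw YFP signal under a set limit, fluorescence ratio 0.5 to 1.5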;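 also: 0% = enzyme with DMSO and 100% = no enzyme wells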
# Target sequence (Q9P0U3 419-644 limits assumed): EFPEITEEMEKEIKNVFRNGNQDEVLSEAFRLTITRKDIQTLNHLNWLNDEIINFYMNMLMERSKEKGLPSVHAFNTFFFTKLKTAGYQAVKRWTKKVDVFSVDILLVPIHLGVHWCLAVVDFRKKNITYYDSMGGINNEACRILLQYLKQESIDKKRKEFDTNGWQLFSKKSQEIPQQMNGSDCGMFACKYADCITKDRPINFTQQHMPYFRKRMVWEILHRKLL
#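 Compound: 10 µM single point, 0.5% DMSO; Test system: hSENP1 catalytic domain, recombinant; Timing: 50 min reaction at room temperature; Technique: FRET, CFP and YFP emission; Control set: no-enzyme wells low, DMSO-plus-enzyme wells high control.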
# Myeloid diff: promotes myeloid progenitor differentiation; AID 651706; 2,300 tested, 2% active; calls only; ER-HoxA9 myeloid progenitors, GFP/Mac1 double-positive flow; shares compounds with Myeloid diff MLP;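 active = share of green or green-and-red cells above 9 and 9% in run 1 or 4 and 3% in run 2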
# GFP autofluor: flagged as fluorescent in myeloid differentiation counter-screen. shares compounds with Myeloid diff MLP. ER-HoxA9 myeloid progenitors, no estrogen, GFP autofluorescence flow cytometry; vehicle wells 0%, positive control 100%. fluorescence response, % (concentration not given with the values). 2,300 tested, 7.4% active. AID 651707;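 active = over 5% cells positive for green fluorescent reporter, or over 2% positive for both it and APC stain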;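 also: range taken on the double positive population between DMSO and positive control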
# Active calls of the source: *; i = inactive; . = no result shown; + = active, no number.
SMILES,NRP1-CendR mod,Myeloid diff MLP,MT1-MMP act inh,DAGLB inh,beta cell repl,SENP1 inh,Myeloid diff,GFP autofluor
Cc1ccc(O)c(NC(=O)CCC2CCCCC2)c1,-1,i,-1,-4,-4,3,i,0
O=C(Nc1nc(-c2cccnc2)cs1)c1ccc(S(=O)(=O)N2CCOCC2)cc1,5,i,-3,-1,-3,1,i,2
COc1cc(CNc2ccc3[nH]c(=O)[nH]c3c2)ccc1OCc1ccc(Cl)cc1,4,i,-1,2,-6,1,i,0
Cc1ccccc1OCc1nnc(SCCN2CCCC2)n1-c1ccccc1,17,+,0,0,0,-1,i,0
CC(C)(C)c1ccc(-c2noc(CCC(=O)NCC3CCCO3)n2)cc1 (stereo unspecified),-10,i,4,-6,-6,2,i,0
Cc1ccc(NS(=O)(=O)c2cc3c4c(cccc4c2)C(=O)NC3=O)cc1C,-21,+,-51,4,-6,1,i,2
COc1cccc(-c2cc(C(=O)NCc3ccc(Cl)cc3)no2)c1,-21,i,4,-17,0,0,i,0
O=C(O)CCCCCN1C(=O)/C(=C/c2ccncc2)SC1=S,-16,i,1,-1,-1,1,.,.
N#Cc1c(N)n(-c2cccc(C(=O)O)c2)c2nc3ccccc3nc12,128,+,-66,-6,-1,-39,i,0
CS(=O)(=O)NCCSCc1ccco1,-2,i,1,-7,0,4,i,1
O=C(c1cccc(Cl)c1)N1CCC2(CC1)NCCc1[nH]cnc12,13,i,0,0,-3,2,.,.
CCc1ccccc1NC(=O)CNCC(=O)Nc1ccccc1CC,5,+,3,-2,-3,0,i,0
C=C(C(=O)c1ccccc1)C(C)CC(=O)c1ccccc1 (stereo unspecified),10,i,-4,-15,-6,1,i,99*
COc1ccc([C@H]2C[C@H](n3cc(COC(=O)c4ccccc4)nn3)[C@@H](O)CN2C(=O)C2CCCCC2)cc1,-14,i,4,0,.,1,i,0
COc1cc(OC)c(OC)cc1CNCCSc1nnnn1C,3,i,3,0,-2,2,.,.
COc1ccc(C(=O)Nc2cccc(S(C)(=O)=O)c2)cc1OC,2,i,-2,0,-5,1,.,.
COc1cc(/C=N/NC(=O)CSc2cc(C)c(Br)cc2C)ccc1O,1,i,3,-1,-4,-2,.,.
O=C(Cn1nc(Cc2cccnc2)c2ccccc2c1=O)Nc1ccccc1F,-9,i,6,1,-3,5,.,.
COc1ccc(CNC(=O)C2CCN(C(=O)c3ccc(-c4ccccc4)cc3)CC2)cc1,10,i,8,-2,-1,0,.,.
Nc1nnc(CCOc2ccccc2Cl)s1,5,i,2,-1,0,0,i,0
CCCCN1C(=O)C(CC(=O)NCCc2ccccn2)CC(C(=O)N(C)C)=C1C (stereo unspecified),-7,i,1,0,.,-2,i,18*
COc1ccc(Nc2c(-c3ccc(F)cc3)nc3nc(C)cc(C)n23)cc1,13,i,4,.,.,-27,.,.
COCCCNC(=O)Cn1nnc(-c2ccc(NC(=O)c3ccc(F)cc3)cc2)n1,2,i,2,-4,-3,0,i,0
Cn1c(=O)c2c(nc(Br)n2Cc2nnc(N)s2)n(C)c1=O,-12,i,-1,2,0,2,.,.
CCN(CC(=O)Nc1c(F)cccc1F)C(=O)CC1CCCCC1,-5,i,0,-1,1,0,i,2
SMILES,NRP1-CendR mod,Myeloid diff MLP,MT1-MMP act inh,DAGLB inh,beta cell repl,SENP1 inh,Myeloid diff,GFP autofluor
Cn1c(SCC(=O)NNC(=O)Cc2ccccc2)nnc1-c1ccccc1,3,i,2,0,0,3,.,.
O=C(NCc1cccnc1)c1ccc([N+](=O)[O-])o1,2,+,5,0,-1,2,i,2
CN1CCN(c2ccc(-c3cc(NC=O)c4ncc(-c5ccccc5)n4c3)cc2)CC1,-42,i,-11,.,.,36,i,3
Cc1ccc2cc(C#N)c(SCC(=O)NCC3CCCO3)nc2c1 (stereo unspecified),1,i,-2,2,1,-14,i,0
CC(C)CN(C(=O)COC(=O)C12CC3CC(CC(C3)C1)C2)c1c(N)n(Cc2ccccc2)c(=O)[nH]c1=O,-6,+,-51,1,-8,-5,i,9.5*
Cc1ccc(NCc2ccccc2O)c(C)c1,7,i,-3,2,2,-1,.,.
N#Cc1cc(C#N)c(SCC(=O)N2CC(=O)Nc3ccccc32)nc1N,-67,i,-13,0,-1,-18,i,1
CC1C(=O)N(Cc2cn(CCC3OCCCO3)nn2)CCS(=O)(=O)N1Cc1ccc(-c2ccccc2)cc1 (stereo unspecified),-2,+,2,-1,.,1,i,0
Cc1cc(NC(=O)/C=C/c2ccccc2Cl)no1,0,i,0,-5,0,-7,i,1
Cn1cc(-c2cnc3c(NC=O)cc(-c4cccc(C(F)(F)F)c4)cn23)cn1,-19,+,-14,.,.,-21,i,2
CCN(CC)S(=O)(=O)c1ccc(N/N=C/c2ccc(O)cc2)nc1,12,i,1,2,1,-1,i,0
COc1ccc([C@H]2C[C@@H](O)[C@H](n3cc(-c4ccc(F)cc4)nn3)CN2CC2CCCCC2)cc1,7,i,-3,-7,.,0,i,0
CCc1nc2ccccc2c(C(=O)O)c1C,12,i,6,1,1,2,.,.
